# Screens deposited in PubChem BioAssay by The Scripps Research Institute Molecular Screening Center.
# Most compounds without a hit are left out; they make up all but 2% or so of the library.
# M1 antag: blocks human M1 muscarinic receptor. CHO-K1 hM1, Fluo-8 calcium fluorescence, ACh EC80 antagonist. inhibition, % at 3 µM. actives 1.3% (n = 360,000);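 active = percent inhibition above its own plate's cutoff, namely the mean of that plate's compound wells plus 3 SD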;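 note: peak over basal fluorescence ratio during 140 s after agonist addition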
# Target sequence (P11229 whole entry, looked up): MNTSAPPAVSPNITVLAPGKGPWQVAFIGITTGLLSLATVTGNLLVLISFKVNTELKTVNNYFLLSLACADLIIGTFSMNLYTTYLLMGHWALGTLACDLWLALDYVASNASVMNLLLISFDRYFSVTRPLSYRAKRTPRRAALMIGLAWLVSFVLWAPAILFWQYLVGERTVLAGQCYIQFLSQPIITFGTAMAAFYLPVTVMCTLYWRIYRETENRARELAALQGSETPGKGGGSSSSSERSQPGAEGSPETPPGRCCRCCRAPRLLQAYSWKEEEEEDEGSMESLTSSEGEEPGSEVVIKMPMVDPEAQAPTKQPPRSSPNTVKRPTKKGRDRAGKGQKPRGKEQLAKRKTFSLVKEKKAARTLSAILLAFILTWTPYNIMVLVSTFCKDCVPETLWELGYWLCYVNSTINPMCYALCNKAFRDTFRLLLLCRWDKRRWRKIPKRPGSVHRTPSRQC
# M5 ag: CHRM5 agonism in calcium assay; P08912; CHO-K1 hM5 cells, Fluo-8 calcium fluorescence; 0% DMSO wells, 100% maximal acetylcholine response; activation, % at 3 µM; actives 0.19% (n = 360,000);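 active = activation above the run's mean over test compounds plus 3 SD, cut at about 23% in these data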;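 note: signal is peak over basal fluorescence ratio across the kinetic read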
# M5 PAM: CHRM5 positive allosteric modulation; P08912; CHO-K1 hM5, Fluo-8 calcium, ACh EC20 PAM; 0% = ACh EC20, 100% = ACh EC100; activation, % at 3 µM; actives 0.3% (n = 360,000);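 active = activation above the run cutoff, the mean activation of all test compounds plus 3 SD, cut at about 18% in these data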
#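 System: CHO-K1 cell line with stable human muscarinic M5 receptor expression | Also added: EC20 acetylcholine as agonist stimulus | Compound: One concentration, 3 µM final (nominal) | Timing: Fluo-8 loading 80 min at 37 °C plus 30 min room temperature | Measured by: Fluo-8 calcium dye fluorescence, kinetic read | Read-out basis: % activation, ACh-normalized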
# CHRM1 agonist: activates human CHRM1 receptor | actives 0.33% (n = 360,000) | P11229 | CHO-K1 hM1, Fluo-8 calcium fluorescence, agonist mode; 0% DMSO, 100% acetylcholine EC100 | activation, % at 3 µM | AID 588814;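 active = activation above the run's mean compound activation plus 3 SD, cut at about 16% in these data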;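 note: peak over basal fluorescence ratio within a 140 s kinetic read after compound addition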
# CHRM1 PAM: potentiates human M1 receptor response to acetylcholine; AID 588819; P11229; actives 0.088% (n = 360,000); activation, % at 3 µM; CHO-K1 hM1, Fluo-8 calcium fluorescence, ACh EC20; 0% = ACh EC20, 100% = maximal ACh; in the data active = activation above about 19%, passing the limit was not always enough
# M5 antag: CHRM5 antagonism in calcium assay; CHO-hM5 cells, Fluo-8 calcium fluorescence, ACh EC80; AID 624040; inhibition, % at 3 µM; P08912; actives 0.59% (n = 360,000);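 active = inhibition above a per-plate cutoff, the mean of that plate's test compounds plus 3 SD, cut at about 27% in these data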
# Numbers stand for hits; n = inactive; x = not tested or not shown.
SMILES,M1 antag,M5 ag,M5 PAM,CHRM1 agonist,CHRM1 PAM,M5 antag
CCN(CC)S(=O)(=O)c1ccc(C(=O)NC(=S)N2CCN(c3ccccc3O)CC2)cc1,n,n,n,n,n,n
S=C(NCCc1ccc(Cl)cc1)Nc1ccc(Cl)cc1Cl,n,n,n,n,n,35
COc1ccc(NC(=O)c2[nH]ncc2[N+](=O)[O-])cc1,n,n,18,n,n,n
COC(=O)c1cc(S(=O)(=O)Nc2cccc(-c3ccno3)c2)c[nH]1,n,n,n,n,n,n
CCCCCOC(=O)Cn1c(=O)oc2ccccc21,n,n,n,n,n,n
Cc1ccc(N(c2ncnc(N)c2[N+](=O)[O-])C2CCCCC2)cc1,49.3,n,n,n,n,n
C#CC[N+](C)(C)CCCCCCCCCCCC,56,n,n,n,n,n
CC(c1ccccc1)C1OCC(C[N+]2(C)CCCCC2)O1 (stereo not given),98.6,n,n,n,n,30.1
CCN(CC)C1CCN(C(=O)c2ccc(OC3CCN(CCc4ccccc4)CC3)cc2)C1 (stereo not given),62,n,n,n,n,n
CC1=C(C)CC(C(=O)NC2CCN(C(C)C)CC2)C(C(=O)O)C1 (stereo not given),50,n,n,n,n,37
Cc1n(Cc2ccccc2)c2cc([N+](=O)[O-])ccc2[n+]1Cc1ccccc1,n,n,n,n,n,n
COc1ccccc1/C=N/NC(=O)c1ccc(CN2C(=O)c3cccc4cccc2c34)cc1,n,n,n,n,n,n
CCc1nn(CC(=O)NCCCN(C)C2CCCCC2)c(=O)c2cc3occc3n12,n,n,n,n,n,n
CCc1ccc2c(c1)NC(=O)C2(C)Cc1ccccc1Cl (stereo not given),n,n,n,n,n,n
COC(=O)[C@@H](NC(=O)c1ccccc1OC1CCN(S(C)(=O)=O)CC1)C(C)C,62,n,n,n,n,n
COc1ccccc1CCN1CCCC(CN(C)C(=O)c2ccoc2)C1 (stereo not given),43.7,n,n,n,n,n
O=C(CC[C@H]1O[C@@H](n2ccc(=O)[nH]c2=O)[C@H](O)[C@@H]1O)NCc1cccc2ccccc12,n,n,n,n,n,n
NC(=O)C(c1ccccc1)C1CCCC1 (stereo not given),n,n,n,n,n,n
Clc1ccc(SCCOCCN2CCCCC2)cc1,28,n,n,n,n,n
O=C1c2ccccc2NC(c2ccccc2)N1Cc1ccccc1 (stereo not given),n,n,n,n,n,n
Cc1cccc(N2C(=O)CC(N3CCN(Cc4ccc5c(c4)OCO5)CC3)C2=O)c1 (stereo not given),34.8,n,18.2,n,n,n
CCCCCCCC[n+]1cccc2c3ccccc3ccc21,98,n,n,n,n,36
CN1CCN(CCCNC(=O)C2CCN(c3nnc(-n4cccc4)s3)CC2)CC1,n,n,n,n,n,n
CCCOc1ccc(C(CC(=O)O)NC(=O)C(c2ccccc2)c2ccccc2)cc1 (stereo not given),n,n,n,n,n,n
O=C(CN1CCN(C2CCCCC2)CC1)NCCC1=CCCCC1,n,n,n,45,n,n
SMILES,M1 antag,M5 ag,M5 PAM,CHRM1 agonist,CHRM1 PAM,M5 antag
CCCN1C(=O)c2cccc3c(N4CCCCC4)ccc(c23)C1=O,n,n,n,n,n,n
CCCNC(=O)N1CCN(C(c2ccccc2)c2ccccc2)CC1,n,n,n,n,n,n
Cc1ccc(C(C)C)c(OCCN(C)C)c1,57.1,n,n,n,n,n
CCOc1ccc(NCc2cccn2-c2nnc(N3CCC(C(=O)NCCCN4CCCCC4C)CC3)s2)cc1 (stereo not given),53,n,n,n,n,n
CCn1c(C)c(C(C)=O)c(N2CCCCC2)nc1=S,n,n,n,n,n,n
O=S(=O)(/N=S1\CC=CCN1S(=O)(=O)c1ccccc1)c1ccccc1 (stereo not given),n,34,n,38,n,n
Cc1cnc(-c2nc3ccccc3n2C(C(=O)NC(C)(C)C)c2cc3ccccc3o2)cn1 (stereo not given),x,n,n,x,x,n
O=C(Nc1ccccc1)c1[nH]ncc1[N+](=O)[O-],n,n,n,n,n,n
Cc1c(O)ccc(/C=N/Nc2nc(-c3cccnc3)nc3ccccc23)c1O,32,n,n,n,n,n
COc1ccc(NS(=O)(=O)c2ccc(N3CC(O)=C(c4ccccc4)C3=N)cc2)cc1,n,n,n,n,n,n
O=C(CN1CCC(NC(=O)C2CCCCC2)CC1)NCc1ccco1,n,n,n,n,n,n
Cc1cc(C)nc(SCCCNCc2ccc(Br)cc2)n1,n,n,n,27.2,n,n
Oc1ccccc1C1OCC2(CO1)COC(c1ccccc1O)OC2 (stereo not given),n,n,n,n,n,n
CN(CCOc1ccc(Cl)cc1)C(=O)c1cccc(S(=O)(=O)N2CCN(Cc3ccccc3)CC2)c1,40,n,n,n,n,n
CCc1nc2ccc(C(=O)NCCC(C)C)cn2c1N(C)Cc1ccc(OC)cc1,n,n,n,n,n,n
CCOC(=O)N1CCN(C(=S)Nc2cccc(C)c2)CC1,n,n,n,19,n,n
N#CC(Sc1ccccn1)c1ccc(Cl)cc1Cl (stereo not given),39,n,n,n,n,n
CCCCCCSc1ccc([C@H]2N[C@@](C)(C(=O)OC)[C@H]3C(=O)N(C)C(=O)[C@@H]23)cc1,36,n,n,n,n,n
COc1cccc(CNC(=S)Nc2ccc3c(c2)c(=O)n(C)n3Cc2ccccc2)c1,n,n,n,n,n,n
CCCCCCCCN1C(=O)[C@H](CC(=O)NCC2CCCCC2)C[C@@]2(C(=O)OC)CCCCC=C12,x,n,n,x,x,n
COCCNS(=O)(=O)c1ccc(-c2ccc(Cl)cc2)cc1,n,n,21,n,n,n
C=CCn1c(=O)[nH]c2cc(C(=O)N3CCN(c4ccc(C(C)=O)cc4)CC3)ccc2c1=O,n,n,n,n,n,n
COc1ccc(C2CC(c3ccccc3)=NN2c2ccc(S(N)(=O)=O)cc2)cc1 (stereo not given),n,n,n,n,n,n
CN1CCN(S(=O)(=O)c2ccc(NC(=O)c3cccc(S(=O)(=O)N4CCCC4)c3)cc2)CC1,98,n,n,n,n,29
